In data set [1] the test system is JQ1 resistant 22Rv1 cells. The data set can be described thus: Cell proliferation in JQ1 resistant cells. It is filed as cell-based. Particulars: for resistance, resistant vs parental: JQ1 resistant 22Rv1 cells. In a few lines: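 For resistance, 22Rv1 cells were cultured for 6 months in escalating BET inhibitor (30 nM up to 500 nM) or in 0.1% DMSO vehicle. Dose was raised only when morphology, viability and growth were good and after at least two passages at the prior dose. Parental (vehicle-cultured) and resistant cells were then compared for proliferation IC50.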

For data set [2], the system named is LNCaP-Bic mouse. Description: LNCaP-Bic mouse xenograft. It counts as in vivo.
Data set [3] relates to CP50c PDX. Description: CP50c patient-derived xenograft. It is filed as in vivo, mouse. In a few lines: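 CP50c PDX was passaged twice in castrated mice, then fragments were grafted subcutaneously into castrated male NSG mice. Oral gavage dosing began at about 300–400 mm³, once daily, with 5% DMSO:95% methylcellulose (0.5% w/v) as vehicle or formulation. Volumes were taken every 2–3 days and grouped by 5-day intervals, n=6 per group. Growth was normalized to start, and time to 300% of starting volume served as the surrogate survival endpoint.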
On the technique in general: Xenograft models place foreign cells or tissue in a host animal.

Data set [4] relates to 22Rv1 mouse xenografts. Description: 22Rv1 mouse xenograft. It counts as in vivo.
Data set [5] deals with LNCaP95 cells. The data set can be described thus: AR and C-MYC signaling. It counts as cell-based.
Data set [6] has as its system 22Rv1 cells. Description: Chromatin immunoprecipitation of CBP, p300 and AR-FL at AR binding sites. It counts as cell-based. Particulars: 500nM, 10nM dihydrotestosterone.
Data set [7] deals with 44 receptors, enzymes and ion channels. The data set can be described thus: Safety screen of 44 receptors, enzymes and ion channels. It counts as biochemical. Particulars: at 10 μM.
Data set [8] concerns LNCaP95. Description: Cell proliferation. It is filed as cell-based. Particulars: LNCaP-95, read-out: growth inhibition IC50.
Data set [9] deals with C4–2 cells. The data set can be described thus: Chromatin immunoprecipitation of CBP, p300 and AR-FL at AR binding sites. It counts as cell-based. The following applies: 500nM, 10nM dihydrotestosterone.
Data set [10] has as its system patients with mCRPC. Description: First in human phase I trial. It counts as in vivo.
Data set [11] relates to 97 kinases. The data set can be described thus: Screen of 97 kinases. The following applies: at 10 μM. It is filed as biochemical.
Data set [12] has as its system AR negative, hormone independent, cell lines. The data set can be described thus: Cell proliferation. It is filed as cell-based. The following applies: read-out: growth inhibition IC50.
In data set [13] the test system is 22Rv1. Description: Cell proliferation. It counts as cell-based.
Data set [14] has as its system 22Rv1 cells. The data set can be described thus: AR and C-MYC signaling. It counts as cell-based.
Data set [15] relates to BRD2, 3, 4, 9 and WDR9. The data set can be described thus: Bromoscan assay of 32 bromodomains. The following applies: at 1 μM; minimal binding.
Data set [16] deals with BRD4 bromodomain (Homo sapiens, UniProt O60885). It is filed as cell-based.
The test system of data set [17] is VCaP. Description: Cell proliferation. The following applies: Homo sapiens, read-out: growth inhibition IC50. It counts as cell-based.
For data set [18], the system named is androgen-dependent and castration resistant prostate cancer cell lines. The following applies: ref [35], [54]; cited from earlier work.

The values that follow come from paper PMC8102310 (Cancer discovery, 2021).

Where two headings read alike, the source gives them in different places. Where only a bound is given, the exact number is not on record here.

Take I-BET151: in data set [1], the “resistance, resistant vs parental” value is given as greater than 100 fold.

In the case of `CO[C@H]1CC[C@H](n2c([C@@H]3CCCC(=O)N3c3ccc(F)c(F)c3)nc3cc(-c4c(C)noc4C)ccc32)CC1` [CCS1477], in data set [2], the “tumor growth compared to enzalutamide” value is “significantly (p=<0.001) reduced tumor growth”. Moreover, the “median time to 300% growth” value in data set [3] (20 mg/kg once-daily, vehicle 38) came out at 56 days. Also, in [3] (oral 20 mg/kg QD vs vehicle), the “survival (time to 300% growth)” value is on record as “significantly (p=<0.001) prolonged survival”. For the same molecule, the tumor growth entry in data set [3] (oral 20 mg/kg QD vs vehicle) is on record as “significantly (p=0.02) reduced tumor growth”; in data set [4] (oral, 10mg/kg QD, 20 mg/kg QD, 30 mg/kg QOD, vs vehicle), “significantly (p=<0.001) impacted tumor growth”. In data set [4] (22Rv1 xenograft), the “most effective tolerated dose” value is recorded as 20 mg/kg. The “concentration of CCS1477 in plasma and tumor” value in data set [4] (24-hours after the last dose) is reported as “undetectable”. Moreover, the “AR-FL, AR-V7 and C-MYC protein expression in tumors” value in data set [4] (after 7-days of treatment, all doses tested) is on record as “reduced”. Moreover, in data set [4] (all doses), the “plasma KLK3 concentrations” value was “decrease”. Moreover, the “levels of CCS1477 in plasma or tumor” value in data set [4] (day 52) is recorded as “no detectable levels”. In data set [4] (mouse, in vivo), the tolerability result is reported as “well tolerated with no change in body weight or condition of the animals”. Besides, the “tumor growth inhibition after treatment stopped at 28-days” value in data set [4] (treatment stopped after 28-days) is “sustained until day 52”. Moreover, the “expression of AR regulated genes (KLK2, KLK3 and TMPRSS2)” value in data set [5] (48-hours) and in data set [14] (48-hours) was “reduced” each time. Besides, the C-MYC protein expression result in data set [5] (LNCaP95) and in data set [14] (22Rv1) was “reduced” each time. The “recruitment of CBP, p300 and AR-FL to AR binding sites” value is “reduced the recruitment of CBP, p300 and AR-FL” in data set [6]; “reduced the recruitment of CBP, p300 and AR-FL” in data set [9]. The “biochemical inhibitory activity in safety screen” value in data set [7] is reported as “no biochemical inhibitory activity”. Also, the IC50 (as a rule, the concentration at which inhibition is half-maximal) in data set [8] was less than 100 nM; in data set [12], greater than 1000 nM; in data set [13] (Homo sapiens, 22Rv1, read-out: growth inhibition IC50, 22Rv1) it was less than 100 nM; in data set [13] (read-out: growth inhibition IC50, 22Rv1) it was 96 nM; in data set [16] it was 1060 nM; in data set [17], less than 100 nM. In [1] (compared with parental), the “sensitivity of JQ1 resistant 22Rv1 cells to treatment” value is recorded as “more sensitive”. For the same molecule, the “plasma KLK3” value in data set [10] (Patient 1, 50 mg BD 3-days-on-and-4 days-off) is reported as “initial fall in plasma KLK3 which then stabilized”. Also, the “biopsy protein expression post-dose vs pre-dose (IHC)” value in data set [10] (Patient 1, 50 mg BD, 4-hours post dose) was “reduction in AR-V7 and C-MYC protein expression”; in [10] (Patient 2, 25 mg BD, 3-hours post dose), “reduction in C-MYC and Ki67 protein expression”. Also, the biochemical inhibitory activity entry in [11] is reported as “no biochemical inhibitory activity”. For the same molecule, the “binding, % of control” value in [15] is 14–33 % of control.

For `Cc1sc2c(c1C)C(c1ccc(Cl)cc1)=N[C@@H](CC(=O)Nc1ccc(O)cc1)c1nnc(C)n1-2` [OTX-015], the “resistance, resistant vs parental” value in data set [1] is on record as greater than 100 fold.

Consider `Cc1sc2c(c1C)C(c1ccc(Cl)cc1)=N[C@@H](CC(=O)OC(C)(C)C)c1nnc(C)n1-2` [JQ1], for which the “resistance, resistant vs parental” value in data set [1] is listed as greater than 100 fold. Moreover, the IC50 in data set [1] (read-out: IC50 in JQ1 resistant 22Rv1 cells, resistant cells) was 7.3 µM; in data set [13] (read-out: IC50 in parental 22Rv1 cells, parental cells, vehicle cultured), 60 nM.

For `CNC(=O)Nc1ccc2c(c1)CC[C@@]21OC(=O)N(CC(=O)N(Cc2ccc(F)cc2)[C@@H](C)C(F)(F)F)C1=O` [A-485], the cell death result in [18] is listed as “induce cell death”.

Consider `CC1=NN(c2ccc(C(=O)O)cc2)C(=O)/C1=C\c1ccc(-c2cc(C)c(C)cc2[N+](=O)[O-])o1` [C646], for which the cell death entry in data set [18] was “induce cell death”.
